From PubChem BioAssay
KCNQ1 block = human KCNQ1 channel inhibition; B-score at 10 µM; CHO-K1 KCNQ1, FluxOR thallium flux fluorescence; stronger effect = higher value; AID 2642; P51787; actives 1.3% (n = 310,000);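 active = compounds whose thallium flux B-score, printed positive for inhibition, exceeds three library SD while starting fluorescence stays within three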;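 also: channel opened by potassium depolarization with thallium stimulus after 20 min compound exposure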
Kir21 inh = inhibitors of mouse Kir2.1 inward-rectifier potassium channel | HEK293-Kir2.1, FluxOR thallium flux fluorescence; stronger effect = lower value | actives 0.85% (n = 310,000) | AID 1672 | B-score at 10 µM | P35561;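 active = fluorescence ratio B-score at or below minus 3 SD of library scores, with starting-brightness B-score within 2 SD, cut at about -4.2 in these data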;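 also: channel flux triggered by added potassium and thallium sulfate stimulus; B-score of peak minus minimum fluorescence over baseline after thallium stimulus; more negative B-score means stronger Kir2.1 block with less thallium influx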
hERG protect = shields human hERG channel from block by proarrhythmic agents | activation (rescue from dofetilide block), less the hit threshold, % at 10 µM | CHO-hERG, FluxOR thallium flux, dofetilide IC70 present | actives 0.51% (n = 310,000);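 active = activation above the mean of controls blocked by dofetilide plus 5 SD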;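 also: thallium influx through hERG after potassium depolarization seen as dye fluorescence rise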
Target sequence (Q12809 whole entry, looked up): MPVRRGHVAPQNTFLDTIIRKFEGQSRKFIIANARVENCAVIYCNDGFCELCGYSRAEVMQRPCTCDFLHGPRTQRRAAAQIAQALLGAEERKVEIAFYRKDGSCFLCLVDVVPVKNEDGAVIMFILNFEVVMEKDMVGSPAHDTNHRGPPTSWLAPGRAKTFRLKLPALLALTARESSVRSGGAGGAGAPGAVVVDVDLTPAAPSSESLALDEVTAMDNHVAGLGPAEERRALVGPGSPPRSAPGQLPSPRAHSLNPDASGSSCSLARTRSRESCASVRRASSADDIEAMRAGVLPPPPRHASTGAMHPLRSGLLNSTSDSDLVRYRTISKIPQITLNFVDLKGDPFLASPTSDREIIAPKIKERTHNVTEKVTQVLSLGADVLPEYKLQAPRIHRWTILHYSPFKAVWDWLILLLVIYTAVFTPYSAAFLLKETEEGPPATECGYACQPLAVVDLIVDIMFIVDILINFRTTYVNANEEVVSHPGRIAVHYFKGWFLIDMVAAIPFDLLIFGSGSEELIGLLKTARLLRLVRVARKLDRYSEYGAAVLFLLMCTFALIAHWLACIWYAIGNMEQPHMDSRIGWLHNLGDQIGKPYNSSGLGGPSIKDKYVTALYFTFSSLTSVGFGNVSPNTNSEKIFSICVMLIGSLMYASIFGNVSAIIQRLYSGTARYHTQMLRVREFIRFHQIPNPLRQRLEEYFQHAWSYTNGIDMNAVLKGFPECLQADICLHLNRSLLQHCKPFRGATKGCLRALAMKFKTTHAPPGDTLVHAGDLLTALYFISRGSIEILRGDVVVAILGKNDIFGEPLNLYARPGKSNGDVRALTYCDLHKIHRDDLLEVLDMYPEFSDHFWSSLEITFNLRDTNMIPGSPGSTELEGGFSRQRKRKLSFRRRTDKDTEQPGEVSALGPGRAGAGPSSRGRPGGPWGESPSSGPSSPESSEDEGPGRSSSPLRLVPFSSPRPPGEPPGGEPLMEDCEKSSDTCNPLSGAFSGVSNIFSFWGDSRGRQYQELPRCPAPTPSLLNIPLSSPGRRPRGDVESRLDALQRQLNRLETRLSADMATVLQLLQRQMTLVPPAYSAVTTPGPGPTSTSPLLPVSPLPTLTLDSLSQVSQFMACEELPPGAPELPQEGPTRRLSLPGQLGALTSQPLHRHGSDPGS
KCNK9 block = blocks the human KCNK9 two-pore domain potassium channel | actives 1.2% (n = 310,000) | B-score at 10 µM | HEK293 KCNK9, FluxOR thallium flux fluorescence; stronger effect = lower value | AID 488922;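 active = ratio B-score over 3 SD below the library mean, with starting fluorescence within 5 SD of its mean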;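 also: negative B-score means less thallium flux so channel inhibition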
KCNK3 block = human KCNK3 channel inhibition, primary screen | actives 0.84% (n = 340,000) | O14649 | CHO-KCNK3 thallium flux, FluxOR fluorescence; stronger effect = lower value | B-score at 10 µM | AID 602410;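 active = B-score under library mean minus 4 SD, starting fluorescence ratio at most library mean plus 5 SD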;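 also: more negative B-score means stronger inhibition of thallium flux through KCNK3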
KCNQ1 act = human KCNQ1 channel potentiation or activation. P51787. CHO-K1 KCNQ1, thallium flux FluxOR fluorescence; stronger effect = higher value. B-score at 10 µM. actives 0.35% (n = 310,000). AID 2648;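 active = fluorescence ratio B-score, a plate-corrected score, at least three library SD, with initial intensity B-score within 5 SD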
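assay system = CHO-K1 cells stably expressing KCNQ1 | medium = assay buffer, equal DMSO in all wells | timing = 37 °C overnight plating, 90-min dark dye load, 20-min compound pretreatment | measured by = kinetic FluxOR thallium fluorescence, 10-s 1-Hz baseline, 110-s post-stimulus read | measure = fluorescence change relative to baseline, converted to B score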
Active calls of the source: *; i = inactive; x = no result shown. Most compounds without a hit are left out; they make up all but 3.8% or so of the library.

SMILES | KCNQ1 block | Kir21 inh | hERG protect | KCNK9 block | KCNK3 block | KCNQ1 act
CCCCNCCOCCOc1ccccc1-c1ccccc1 | i | -10* | -3 | i | i | i
O=C(NC(=S)Nc1cccc(NC(=O)c2ccc(Cl)cc2Cl)c1)c1cccs1 | i | 0.28 | -7 | i | i | i
CN1/C(=C\C=[N+](C)c2ccccc2)C(C)(C)c2ccccc21 | 8* | -3.1 | -18 | i | i | i
CCC1(c2ccc(Cl)cc2)NC(=O)N(CC(=O)NC2CCCC(C)C2C)C1=O (centres undefined) | x | x | x | x | i | x
Cc1cc(/C=C2\C(=N)N3C(SCc4ccccc4)=NSC3=NC2=O)c(C)n1Cc1ccccc1 | i | -0.86 | -5 | i | i | i
CC(C)C(CCNCc1ccccn1)c1ccc(Cl)cc1 (centres undefined) | i | -4.4* | -4 | i | i | i
CCOC(=O)C1CCN(S(=O)(=O)c2cccc3nonc23)CC1 | i | 1.2 | 14* | i | i | i
O=C(NNc1c2ccccc2nc2ccccc12)C12CC3CC(CC(C3)C1)C2 | i | 1 | 0 | i | i | i
O=C(c1ccccc1SCc1ccccc1)N1CCCCCC1 | i | -4.5* | -14 | i | i | i
COc1ccccc1-c1c(-c2ccc(OCC(=O)NN)cc2O)n[nH]c1C(F)(F)F | i | 0.44 | -4 | i | i | i
Cc1ccn2c(/C=N/OCc3ccc(F)cc3)c(-c3ccc(Cl)cc3)nc2c1 | i | -3.9 | -15 | -7.4* | i | i
Brc1ccccc1-c1nc2c3ccccc3ncn2n1 | x | x | x | x | -9.4* | x
O=C1NCC(COCc2ccccc2)O1 (centres undefined) | i | 2.2 | -6 | i | i | i
CCOC(=O)c1cc(-c2ccc(F)cc2)n(CC(=O)Nc2nccs2)c1C | i | -0.8 | -7 | i | i | i
Cc1cc(C(=O)COc2cc(F)ccc2[N+](=O)[O-])c(C)n1C1CC1 | i | -2.5 | 34* | i | i | i
O=[N+]([O-])c1c(Nc2ccccn2)cc(Cl)c2nonc12 | 11* | 0.32 | -12 | -6.9* | i | i
COC(=O)Cc1cc(OC)c(OC)cc1S(=O)(=O)N(C)C | i | -1.3 | 1 | i | i | i
Cc1cc(C)cc(CSCC(=O)NN=C2CCCCCC2)c1 | i | -10* | -10 | i | i | i
Cc1ccc(/C=N/NC(=O)CC2N=C(Cc3ccccc3)NNC2=O)cc1 (centres undefined) | i | 1.7 | 5.2* | i | i | i
Cc1ccc(CNC(=O)Cn2cnc3c(NC(=O)OCc4ccccc4)ncnc32)o1 | x | x | x | x | i | x
Cc1ccc(C)n1-c1ccc(C(=O)Nc2ccccc2F)cc1 | i | 1 | -16 | i | i | i
CCC(C)Sc1cccc(-c2nc3cc(C)ccn3c2NCc2ccccc2)c1 (centres undefined) | 8* | -1.4 | -5 | i | i | i
O=C(Cc1cccs1)N[C@@H]1c2ccccc2CC[C@H]1OCc1ccccc1 | x | x | x | x | i | x
Cc1cccc(C)c1OCC1CNC(=O)O1 (centres undefined) | i | -0.44 | 6.5* | i | i | i
Cc1ccc(NC(=O)c2ccc3c(c2)OCCO3)cc1S(=O)(=O)Nc1cccc(Cl)c1 | 6* | 0 | -9 | i | i | i
SMILES | KCNQ1 block | Kir21 inh | hERG protect | KCNK9 block | KCNK3 block | KCNQ1 act
Cc1ccc(S(=O)(=O)/N=C(/Nc2nc(C)cs2)c2ccccc2)cc1 | x | x | x | x | i | x
CC(NC(=O)c1cccs1)C(S)c1ccccc1 (centres undefined) | i | -0.77 | -6 | -6.6* | i | i
CCOCCOCN(C#N)c1nc(OC)nc(N(C)C)n1 | i | -3.3 | 49* | i | i | i
CCNc1nnc(CCn2nc(C)c(Br)c2C)s1 | i | 1.3 | -13 | i | i | i
OCC1(Cc2ccccc2)CCN(Cc2ccc(C(F)(F)F)cc2)CC1 | i | -1.8 | -4 | i | i | i
CCOC(=O)c1sc(N(Cc2ccccc2)C(=O)COC(=O)c2ccccc2O)nc1C | i | -0.35 | -13 | -6.7* | i | i
S=C1NCCN1CC1CCN(CC2CCCC2)CC1 | x | x | x | x | i | x
N=c1n(CCO)c2ccccc2n1CCOc1ccc(Cl)cc1Cl | i | -4.4* | -8 | i | i | i
O=C(c1cn(Cc2ccccc2)nc1-c1cccnc1)N1CCc2ccccc2C1 | x | x | x | x | i | x
CCc1ccc(/C=C/C(=O)C2C(=O)c3ccccc3C2=O)cc1 | i | -1.1 | 28* | i | i | 28*
Cc1ccc(S(=O)(=O)N2CCN(S(=O)(=O)c3ccccc3Br)CC2)cc1 | x | x | x | x | i | x
CC(C)Cn1c(SCC(=O)c2ccc(Cl)s2)nnc1-c1ccco1 | i | -9.4* | -17 | i | i | i
Cc1cc(C)cc(N(C(=O)CCC(=O)Nc2ccccn2)C(C(=O)NC(C)C)c2ccc(O)cc2)c1 (centres undefined) | i | -0.85 | -4 | i | x | i
Cc1ccsc1/C=N/NC(=O)C(N)=O | i | -1.1 | 4.7* | i | i | i
CCc1ccc(/C=N/NC(=O)c2cc(-c3ccccc3OC)nc3ccccc23)s1 | 6* | -1.2 | -10 | i | i | i
Cc1cccc(NC(=S)c2nc3ccccc3s2)c1 | i | -2 | 43* | i | i | 10*
CCOC(=O)[C@H]1[C@H]2COc3ccc(OC)cc3[C@@H]2N2C(=O)c3ccccc3NC(=O)[C@@]12C | x | x | x | x | i | x
COc1ccc(S(=O)(=O)NCc2ccc(C(=O)N3CCN(Cc4ccccc4)CC3)cc2)cc1 | i | -4 | -7 | i | i | i
O=[N+]([O-])c1ccc2oc(C(O)c3cccc(Cl)c3)cc2c1 (centres undefined) | 9* | 0.03 | -16 | i | i | i
